17 compounds from ChEMBL document CHEMBL1158524, “Synthesis and SAR of novel imidazoles as potent and selective cannabinoid CB2 receptor antagonists with high binding efficiencies” (Bioorg Med Chem Lett, 2010) can be followed below.

Test [1] deals with T1, Cannabinoid receptor 2 (Homo sapiens, UniProt P34972). In words: Displacement of [3H]CP-55940 from human CB2 receptor expressed in CHO cells. The format is cell-based. In a few lines: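 CHO cells stably transfected with human CB2 receptor. Values are the mean of at least three independent experiments.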
(Loss of bound radioactivity is the signal in a displacement assay; it reports binding, not function.)

The target of the next test is Cannabinoid receptor 1 (Homo sapiens, UniProt P21554). In words: Displacement of [3H]CP-55940 from human CB1 receptor expressed in CHO cells. The format is cell-based. In short, it runs like this: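 CHO cells stably transfected with human CB1 receptor. Values are the mean of at least three independent experiments.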
The species entered for a further test is Homo sapiens. In words: Selectivity ratio of Ki for human CB1 to Ki for human CB2.
The target in test [2] is T1, Cannabinoid receptor 2. Description: Inverse agonist activity at human CB2 receptor assessed as stimulation of cAMP accumulation after 20 mins.
In test [3] the target is T1, Cannabinoid receptor 2. In words: Inverse agonist activity at human CB2 receptor assessed as inhibition of forskolin-stimulated cAMP accumulation after 4 hrs. The test is classed as functional. In a few lines:
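Functional human CB2 cAMP accumulation assay with the incubation extended to 4 h. Inverse agonism read out as pEC50. Values are the mean of at least three independent experiments.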

The target of test [4] is T1, Cannabinoid receptor 2. Description: Antagonist activity at human CB2 receptor assessed as inhibition of forskolin-stimulated cAMP accumulation in presence of JWH133. The test is classed as functional. The following applies: read-out: pA2 (converted). In a few lines:
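Human CB2 cAMP accumulation assay measuring dose-dependent antagonism of the CB2-selective agonist JWH133, expressed as pA2 ± error. Incubation was 20 min, or 4 h for some compounds. Based on at least three independent experiments.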
Background: Changes in cAMP serve as a functional read-out for many G protein-coupled receptors.

T1 sequence (P34972 whole entry): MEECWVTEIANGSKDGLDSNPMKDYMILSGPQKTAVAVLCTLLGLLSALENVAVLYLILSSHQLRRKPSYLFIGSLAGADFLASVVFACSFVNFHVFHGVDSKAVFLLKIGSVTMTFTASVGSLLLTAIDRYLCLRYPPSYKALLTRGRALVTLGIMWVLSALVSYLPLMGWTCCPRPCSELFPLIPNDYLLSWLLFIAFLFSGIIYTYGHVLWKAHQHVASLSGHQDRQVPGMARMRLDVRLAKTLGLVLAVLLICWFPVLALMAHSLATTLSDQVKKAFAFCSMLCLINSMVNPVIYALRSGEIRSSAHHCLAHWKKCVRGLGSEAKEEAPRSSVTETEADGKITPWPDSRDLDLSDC
Chain of Cannabinoid receptor 1 (P21554 whole entry): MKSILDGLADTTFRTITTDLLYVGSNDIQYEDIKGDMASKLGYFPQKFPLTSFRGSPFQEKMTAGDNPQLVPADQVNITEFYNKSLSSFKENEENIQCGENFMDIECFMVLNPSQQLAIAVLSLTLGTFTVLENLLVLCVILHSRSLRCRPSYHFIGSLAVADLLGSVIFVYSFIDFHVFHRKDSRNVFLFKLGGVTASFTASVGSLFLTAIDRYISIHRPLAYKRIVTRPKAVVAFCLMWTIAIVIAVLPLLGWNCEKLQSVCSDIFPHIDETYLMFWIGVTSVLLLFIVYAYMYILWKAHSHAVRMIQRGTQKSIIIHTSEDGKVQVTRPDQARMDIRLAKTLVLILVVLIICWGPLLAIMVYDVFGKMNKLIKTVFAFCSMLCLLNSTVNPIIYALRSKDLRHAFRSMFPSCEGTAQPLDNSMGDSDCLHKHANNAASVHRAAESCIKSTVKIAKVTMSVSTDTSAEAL

On to `CSc1c(C(=O)NC23CC4CC(CC(C4)C2)C3)nc(C)n1-c1ccccc1`, for which the Ki – broadly, a measure of affinity in units of concentration, obtained from inhibition or displacement – is 10 nM at Cannabinoid receptor 2 [1] and above 10000 nM on Cannabinoid receptor 1. Also, in the test listed under Homo sapiens, the Ratio is above 1000. In addition, the concentration for a half-maximal effect (EC50) (as a rule, the midpoint of the concentration-response curve) at Cannabinoid receptor 2 [2] was 6.31 nM.

As to `CCc1c(C(=O)NC23CC4CC(CC(C4)C2)C3)nc(C)n1-c1ccccc1`, the results for the Ki at Cannabinoid receptor 2 [1] and at Cannabinoid receptor 1 were 1.03 nM and above 10000 nM, respectively. The EC50 on Cannabinoid receptor 2 [3] is 0.251 nM; on Cannabinoid receptor 2 [2] it was 20 nM. For the same compound, the Ratio in the test listed under Homo sapiens is above 9710. Moreover, the Kb at Cannabinoid receptor 2 [4] was 1 nM.

As to `Cc1nc(C(=O)NC2C3CC4CC(C3)C2C4)c(C)n1-c1ccccc1` (stereo not drawn), the Ki is 9.7 nM on Cannabinoid receptor 2 [1] and 5440 nM at Cannabinoid receptor 1. Also, the Ratio in the test filed under Homo sapiens was 561. Further, the EC50 on Cannabinoid receptor 2 [2] was 7.94 nM.

For `Cc1nc(C(=O)NC23CC4CC(CC(C4)C2)C3)c(C)n1C1CCCCC1`, the Ki at Cannabinoid receptor 2 [1] is 20 nM; on Cannabinoid receptor 1, above 10000 nM. Further, the Ratio in the test listed under Homo sapiens is above 500. On Cannabinoid receptor 2 [2], the 50% effective concentration (EC50) was 126 nM.

For `O=C(NC12CC3CC(CC(C3)C1)C2)c1nc(Cl)n(-c2ccccc2)c1Cl`, the Ki is 50 nM at Cannabinoid receptor 2 [1] and above 1000 nM on Cannabinoid receptor 1. The Ratio in the test filed under Homo sapiens was above 20. The EC50 on Cannabinoid receptor 2 [2] was 79.4 nM. For the same compound, the Kb at Cannabinoid receptor 2 [4] is 7.94 nM.

For the compound `CCc1nc(C(=O)NC23CC4CC(CC(C4)C2)C3)c(C)n1-c1ccccc1`, the Ki turned out to be 1.6 nM at Cannabinoid receptor 2 [1] and 4150 nM at Cannabinoid receptor 1. Also, the Ratio in the test filed under Homo sapiens was determined as 2600. Further, at Cannabinoid receptor 2 [2], the concentration for a half-maximal effect (EC50) was 1.58 nM. The Kb at Cannabinoid receptor 2 [4] was 5.01 nM.

`Cc1nc(C(=O)NCc2ccccc2C(F)(F)F)c(C)n1-c1ccccc1`: the inhibitory constant (Ki) turned out to be 3.5 nM on Cannabinoid receptor 2 [1] and 1420 nM at Cannabinoid receptor 1. For the same compound, the Ratio in the test filed under Homo sapiens came out at 406. The 50% effective concentration (EC50) on Cannabinoid receptor 2 [2] is 0.2 nM.

Regarding `Cc1nc(C(=O)NC2C3CC4CC(C3)CC2C4)c(C)n1-c1ccccc1` (stereo not drawn), the Ki at Cannabinoid receptor 2 [1] was 13.8 nM; on Cannabinoid receptor 1 it was 3010 nM. In the test filed under Homo sapiens, the Ratio was determined as 218. Besides, on Cannabinoid receptor 2 [2], the EC50 was 6.31 nM.

For `Cc1nc(C(=O)NC23CC4CC(CC(C4)C2)C3)c(Cl)n1-c1ccccc1`, the inhibition constant (Ki) at Cannabinoid receptor 2 [1] is 23.8 nM; at Cannabinoid receptor 1, above 10000 nM. Further, in the test listed under Homo sapiens, the Ratio was above 420. Also, the 50% effective concentration (EC50) on Cannabinoid receptor 2 [2] is 63.1 nM.

With `CCc1nc(C(=O)NC23CC4CC(CC(C4)C2)C3)cn1-c1ccccc1`, the inhibition constant (Ki) is 12.7 nM at Cannabinoid receptor 2 [1] and above 1000 nM at Cannabinoid receptor 1. Besides, the figures for the EC50 on Cannabinoid receptor 2 [3] and on Cannabinoid receptor 2 [2] were 6.31 nM and 12.6 nM, respectively. Besides, in the test filed under Homo sapiens, the Ratio was above 79.

For `Cc1c(C(=O)NC[C@H]2C[C@@H]3C[C@H](C2)C3(C)C)ncn1-c1ccccc1`, the inhibition constant Ki at Cannabinoid receptor 2 [1] is 175 nM; on Cannabinoid receptor 1, above 10000 nM. The Ratio in the test filed under Homo sapiens is above 57. At Cannabinoid receptor 2 [2], the EC50 was 158 nM.

In the case of `Cc1nc(C(=O)NC[C@H]2C[C@@H]3C[C@H](C2)C3(C)C)c(C)n1-c1ccccc1`, the figures for the inhibition constant Ki at Cannabinoid receptor 2 [1] and on Cannabinoid receptor 1 were 20 nM and 3990 nM, respectively. Also, the Ratio in the test listed under Homo sapiens was 200. In addition, the EC50 on Cannabinoid receptor 2 [2] was 31.6 nM.

Consider `CCCCCOc1c(OC)ccc2cc(C(=O)NCc3ccc4c(c3)OCO4)c(=O)[nH]c12`, for which, on Cannabinoid receptor 1, the Ki was found to be 3920 nM.

With `Cc1nc(C(=O)NC23CC4CC(CC(C4)C2)C3)c(Br)n1-c1ccccc1`, the inhibitory constant (Ki) at Cannabinoid receptor 2 [1] is 8.4 nM; on Cannabinoid receptor 1, above 10000 nM. Also, in the test listed under Homo sapiens, the Ratio is above 1190.

As to `CCCCc1c(C(=O)NC23CC4CC(CC(C4)C2)C3)nc(C)n1-c1ccccc1`, the results for the inhibitory constant (Ki) at Cannabinoid receptor 2 [1] and at Cannabinoid receptor 1 were 9.8 nM and 2000 nM, respectively. In the test listed under Homo sapiens, the Ratio is above 102. The EC50 at Cannabinoid receptor 2 [2] is 5.01 nM.

As to `C[C@H](NS(C)(=O)=O)c1ccc(S(=O)(=O)c2ccc(Cl)cc2S(=O)(=O)c2ccccc2F)cc1`, the results for the Ki at Cannabinoid receptor 2 [1] and on Cannabinoid receptor 1 were 0.8 nM and 3540 nM, respectively. The concentration giving a half-maximal response (EC50) is 5.01 nM at Cannabinoid receptor 2 [3] and 7.94 nM on Cannabinoid receptor 2 [2]. For the same compound, the Ratio in the test listed under Homo sapiens came to 4420. Moreover, the Kb at Cannabinoid receptor 2 [4] is 1 nM.

As for `Cc1nc(C(=O)NC23CC4CC(CC(C4)C2)C3)c(C)n1-c1ccccc1`, the inhibition constant Ki on Cannabinoid receptor 2 [1] came to 2.7 nM; at Cannabinoid receptor 1, 4890 nM. The half-maximal effective concentration (EC50) on Cannabinoid receptor 2 [3] and at Cannabinoid receptor 2 [2] was 0.794 nM in each case. For the same compound, the Ratio in the test listed under Homo sapiens was 1810. At Cannabinoid receptor 2 [4], the Kb was 1.58 nM.
